Only some compounds are listed: those with a hit (about 2.4% of all), similar ones and a draw of the others.
MC4R antag cAMP = human MC4R antagonism in cAMP assay; inhibition, % at 6.5 µM; P32245; MC4R-expressing cells, MTII-stimulated cAMP, LANCE TR-FRET; 360,000 compounds, 0.48% hits; AID 540295;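 active = inhibition above its plate's cutoff, the mean of tested wells on that plate plus 3 SD, cut at about 29% in these data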;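 also: 0% = Melanotan II alone and 100% = Melanotan II plus saturating MCL0020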
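material = U2OS cells stably expressing human melanocortin 4 receptor (MC4R) | also added = Melanotan II challenge | dosing = single nominal compound dose of 6.5 µM | detection = TR-FRET with Eu-cAMP and labeled anti-cAMP, 671 nm | replication = singlicate | timing = compound 30 min, challenge 1 h, detection 1 h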
NTR1 ag = NTR1 (human) agonism; P30989; activation, % at 20 µM; NTR1-U2OS beta-arrestin-GFP spot imaging, agonist mode; 330,000 compounds, 0.17% hits;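 active = activation at or above 40% of the spot to cytoplasm intensity ratio, with at least 20 cells analyzed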;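 also: 0% = DMSO without peptide and 100% = 100 nM NTR1 peptide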
Target sequence (P30989 whole entry, looked up): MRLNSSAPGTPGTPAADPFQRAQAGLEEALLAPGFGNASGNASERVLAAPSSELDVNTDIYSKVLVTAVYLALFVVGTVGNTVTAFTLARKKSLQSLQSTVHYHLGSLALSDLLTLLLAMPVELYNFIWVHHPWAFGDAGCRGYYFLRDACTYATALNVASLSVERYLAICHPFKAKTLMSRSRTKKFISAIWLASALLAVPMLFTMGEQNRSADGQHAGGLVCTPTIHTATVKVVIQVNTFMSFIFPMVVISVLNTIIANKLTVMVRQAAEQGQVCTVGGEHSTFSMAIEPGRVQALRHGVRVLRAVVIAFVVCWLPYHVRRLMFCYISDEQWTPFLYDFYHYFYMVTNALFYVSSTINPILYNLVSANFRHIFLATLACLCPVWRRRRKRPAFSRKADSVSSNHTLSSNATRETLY
TAG inh = inhibitors of triacylglycerol accumulation | H9c2 cells, Nile Red lipid (TAG) fluorescence; cells loaded with 200 µM oleic acid | inhibition, % at 12.5 µM | 230,000 compounds, 0.66% hits | AID 651582;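 active = pattern-corrected inhibition of lipid staining of at least 50% with the nuclear-stain viability signal not falling by more than 50%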;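 also: 0% = DMSO wells and 100% = triacsin C control wells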
Tb MetRS inh = blocks T. brucei methionyl-tRNA synthetase activity | inhibition, % at 11.9 µM | purified T. brucei MetRS, ATP depletion, Kinase-Glo luminescence | 360,000 compounds, 0.4% hits | AID 624268;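 active = inhibition above a per-plate cutoff of the control wells' mean inhibition plus 3 SD, cut at about 5.5% in these data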;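 also: 0% = DMSO wells median and 100% = median of wells with control inhibitor compound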
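Test system – parasite MetRS enzyme · Reagent – substrates ATP, L-methionine and bulk Escherichia coli tRNA · Doses – 11.9 µM compound single dose, 0.9% DMSO · Times – 15 min enzyme-compound preincubation, 2 h reaction, 10 min detection, 25 °C · Signal – Kinase-Glo luminescence, ATP depletion format · Controls – DMSO-only wells as low control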
MC4R barr agon = human MC4R agonism via beta-arrestin; U2OS MC4R beta-arrestin complementation, luminescence; percent of melanotan II response, DMSO zero; activation, % at 8.9 µM; 360,000 compounds, 0.98% hits;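 active = activation above a per-plate cutoff, the mean activation of sample wells on that plate plus 3 SD, cut at about 8% in these data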
aDG glyco act = alpha-DG glycosylation activation; Pro5-aDG cells, alpha-DG glycosylation AlphaScreen (IIH6); 0% Pro5, 100% B10-LARGE cell signal; activation, % at 10 µM; 360,000 compounds, 0.22% hits; AID 624168;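 active = activation of at least 8% versus controls, or a plate z-score of at least 8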;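 also: Pro5 are CHO cells carrying HIG-tagged alpha-DG that lacks glycosylation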
MC4R barr conf = human MC4R beta-arrestin agonism confirmation; shares compounds with MC4R barr agon; U2OS MC4R beta-arrestin recruitment, luminescence; scaled DMSO 0%, Melanotan II 100%; activation, % at 8.9 µM; 2,400 compounds, 31% hits; AID 602192;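 active = mean activation across replicates above the hit cutoff set in the earlier primary screen, cut at about 8% in these data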
MOR-DOR barr ag = counter-screen for MC4R agonists: agonists of mu-delta opioid heterodimer; U2OS PathHunter beta-arrestin, beta-gal luminescence; percent of deltorphin B response, DMSO zero; 2,400 compounds, 5.8% hits; activation, % at 9.2 µM; AID 602194; shares compounds with MC4R barr agon;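 active = mean activation across replicates exceeds the hit threshold derived in the earlier primary screen, cut at about 18% in these data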;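 also: 100% = deltorphin B at 0.9 µM final and 0% = DMSO alone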
The depositor's hits bear a star; · = no result shown.

SMILES | MC4R antag cAMP | NTR1 ag | TAG inh | Tb MetRS inh | MC4R barr agon | aDG glyco act | MC4R barr conf | MOR-DOR barr ag
Cc1ccc(NCCCn2cnc(C(=O)Nc3ccc(C)c(C)c3)n2)cc1C | 11 | · | -2 | -2 | 8 | 0 | · | ·
Cc1sc2nc(CSc3cccc(C(F)(F)F)c3)[nH]c(=O)c2c1C | -10 | 3 | -3 | -1 | 16* | 0 | 5 | 3
CC(=O)Nc1cc(-c2ccc(C(=O)N3CCOCC3)cc2)cn2c(-c3ccccc3)cnc12 | 7 | · | 4 | 0 | 25* | 0 | 19* | 1
COc1ccc2nc(NC(=O)c3ccc(F)cc3)sc2c1 | 0 | 1 | -3 | 0 | 13* | 0 | -1 | 4
Cc1ccc(NC(=O)c2ccc(OC(=O)c3ccco3)cc2)cc1 | 0 | 0 | · | -1 | -2 | 0 | · | ·
CN(C)c1ccc(/C=N\Nc2nc(-c3ccccc3)cc(=O)[nH]2)cc1 | -1 | 4 | · | -1 | 27* | 0 | 4 | 5
COc1ccc(NC(=O)C2(C)CCN2Cc2ccc(C(C)C)cc2)cc1OC (configuration not stated) | 0 | · | -7 | 0 | 0 | 0 | · | ·
CC(C)CNC(=O)C1(C)CCCN1C(=O)Cc1cccc2ccccc12 (configuration not stated) | 0 | · | 3 | 0 | 1 | 0 | · | ·
CCOc1cc(NC(=S)NCC(C)C)c(OCC)cc1NC(=O)c1cccs1 | 10 | 2 | 18 | -1 | 15* | 0 | 1 | 5
O=C(Nc1ccc2oc(-c3cccc(F)c3)nc2c1)c1ccccc1F | 7 | 3 | · | 0 | 27* | 0 | 16* | 4
Cc1cc(N2CCCC2=O)cc(C)c1S(=O)(=O)Nc1c(C)nn(C)c1C | 4 | 0 | -16 | -1 | -2 | 0 | · | ·
Cc1ccc2nc(SCC(=O)Nc3ccc4[nH]c(=O)[nH]c4c3)[nH]c2c1 | -11 | 0 | 1 | 1 | -2 | 0 | · | ·
COc1ccc(/C=C2/N=C(SCC(=O)Nc3cc(C)on3)N(c3ccccc3)C2=O)cc1 | -7 | · | · | -1 | 11* | 0 | 5 | 5
Cc1ccc2c(CC(=O)OCc3cc(=O)n4c(n3)sc3ccccc34)coc2c1 | 11 | 0 | -10 | -1 | 0 | 0 | · | ·
COc1ccc(-c2nc3c(C)cc(Br)cn3c2Cc2cccc(F)c2)cc1OC | · | · | · | -1 | · | 0 | · | ·
COc1ccccc1NC(=S)N1CCC(c2nc3cc(C)c(C)cc3[nH]2)CC1 | 13 | -2 | · | 1 | 1 | 0 | · | ·
COc1ccc(NC(=O)c2cc(-c3cc(F)ccc3OC(C)C)n[nH]2)c(C)c1 | 11 | · | 10 | 0 | -3 | 0 | · | ·
Cc1cccc(-c2cnc(C(O)Cc3ccccc3)[nH]2)c1 (configuration not stated) | -1 | · | -7 | 0 | 1 | 0 | · | ·
COc1cccc(NC(=O)CN(C)C(=O)c2cc(-c3ccc(F)cc3)nc3ccccc23)c1 | 6 | 8 | 7 | 0 | -2 | 0 | · | ·
COc1ccc([C@H]2C[C@@H](O)[C@H](n3cc(-c4ccc(F)cc4)nn3)CN2CC2CCCCC2)cc1 | 18 | · | 39 | 0 | 14* | 0 | 1 | 4
O=C(Nc1cccc(NC(=S)NC(=O)c2cccs2)c1)c1ccccc1 | 6 | -1 | · | 0 | 12* | 0 | 19* | 5
O=C(c1ccc(COc2ccc(Br)cc2)o1)N1N=C(C(F)F)CC1(O)C(F)F (configuration not stated) | 7 | 10 | · | 0 | 11* | 0 | 22* | 14
Cc1cc(Br)c2nc(-c3ccccc3)c(Cc3cccc(Cl)c3)n2c1 | · | · | · | 0 | · | 0 | · | ·
COc1ccc(OC)c2sc(NC(=O)CCSc3ccccc3)nc12 | 0 | 28 | 20 | -1 | 11* | 0 | 2 | 8
Cc1cc(C)c(CN2CCN(CCCn3cnc(C(=O)Nc4ccc(C)c(C)c4)n3)CC2)c(C)c1 | 1 | · | -28 | 0 | 16* | 2 | 24* | 10
SMILES | MC4R antag cAMP | NTR1 ag | TAG inh | Tb MetRS inh | MC4R barr agon | aDG glyco act | MC4R barr conf | MOR-DOR barr ag
COCCN(Cc1ccc(C)cc1)C(=O)[C@H]1O[C@@H](n2ccc(=O)[nH]c2=O)[C@H](O)[C@@H]1O | · | · | · | 0 | · | 0 | · | ·
Cc1nc2c(OCc3cccc(Cl)c3)cccn2c1N(C)Cc1cccs1 | 1 | · | -27 | 0 | 2 | 2 | · | ·
Fc1ccc(CSc2ccc(-c3ccc4c(c3)OCO4)nn2)cc1 | 10 | 0 | · | 0 | 11* | 0 | 2 | 8
COc1cc2c(cc1NC(=O)c1cccc([N+](=O)[O-])c1)oc1ccccc12 | -23 | 6 | 22 | -1 | 22* | -1 | 31* | 47*
c1ccc(CSc2ccc(-c3ccc4c(c3)OCO4)nn2)cc1 | -3 | 8 | · | -2 | 29* | 0 | 3 | 4
COc1cc2c(cc1OC)C(c1ccccc1[N+](=O)[O-])=NCC2 | · | · | · | 0 | · | 0 | · | ·
N=C1C(c2nc(-c3ccc(F)cc3)cs2)=C(O)CN1Cc1ccc(Cl)cc1 | 11 | 1 | 10 | -1 | 14* | 0 | 5 | 7
Cc1ccc(C(=O)Nc2cc(Cl)ccc2OC(=O)c2ccc(C)cc2)cc1 | · | 0 | · | · | · | · | · | ·
CC1CCc2sc(C(=O)Nc3nnc(SCc4ccc(F)cc4)s3)cc2C1 (configuration not stated) | 3 | 2 | 5 | -2 | 33* | 0 | 12* | 2
COc1ccc(C(=O)Nc2ccc(N3CCCCC3)cc2)cc1Br | -2 | 3 | · | 0 | 13* | 0 | 2 | 8
COc1ccc(OC)c(NC(=O)c2cc(-c3cc(C)cc(C)c3O)n[nH]2)c1 | 9 | 12 | · | 0 | 20* | 0 | 1 | 6
O=C(NC(c1ccc(Cl)cc1)c1ccccn1)C1CCN(CCOc2ccc(Cl)cc2Cl)CC1 (configuration not stated) | 8 | · | -15 | 1 | 18* | 0 | 24* | 15
CCOc1ccc(NC(=O)CSc2nc(-c3cccs3)cc(C(F)(F)F)n2)c([N+](=O)[O-])c1 | -7 | 5 | · | 0 | 16* | 0 | 26* | 7

Bioassay records (PubChem)
